From ChEMBL document CHEMBL4706649, “Design, synthesis and biological evaluation of new benzoxazolone/benzothiazolone derivatives as multi-target agents against Alzheimer's disease” (Eur J Med Chem, 2021)
pIC50: −log10 of the molar value. Calls of active or inactive are those of the source. No cut-off for these calls is given here.

Assays:
[1] = molecular target: Cholinesterase (Equus caballus) (UniProt P81908); assay: Inhibition of equine serum BChE at 100 uM using butyrylthiocholine iodide as substrate preincubated for 10 mins followed by substrate addition and measured for 10 mins by Ellman's method relative to control; settings: time 20.0 min
In short: (§1)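 Ellman single-concentration screen in 50 mM Tris-HCl pH 8.0 with DTNB (6.8 mM stock) and 1% DMSO. Enzyme solution 0.4 U/mL AChE or 0.8 U/mL BChE. Compound and enzyme preincubated 10 min at 25 °C, then ATI (10 mM stock) or BTI (30 mM stock) added. A412 followed for 10 min, blank-subtracted, % inhibition versus no-compound control. Triplicate.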

[2] = Antioxidant activity assessed as trolox equivalent of AAPH radical scavenging activity at 10 uM measured every min for 90 mins by ORAC-FL assay; format: functional
In short: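 ORAC-FL in 75 mM phosphate buffer pH 7.4. Sample and fluorescein (150 nM final) preincubated 15 min at 37 °C, then AAPH (12 mM final) added. Fluorescence (ex 485/em 535 nm) read each minute for 90 min. Net AUC after blank subtraction, converted to Trolox equivalents from a Trolox curve (0.5–8, final; Trolox = 1). Duplicate wells, three independent assays.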

[3] = molecular target: Acetylcholinesterase (Electrophorus electricus) (UniProt O42275); assay: Inhibition of electric eel AChE at 100 uM using acetylthiocholine iodide as substrate preincubated for 10 mins followed by substrate addition and measured for 10 mins by Ellman's method relative to control; settings: time 20.0 min; in short: as §1
Acetylcholinesterase = Acetylcholinesterase (Electrophorus electricus, UniProt O42275); assay: Inhibition of electric eel AChE using acetylthiocholine iodide as substrate preincubated for 10 mins followed by substrate addition and measured for 10 mins by Ellman's method
THP-1 [4] = assay: Antiinflammatory activity in LPS-induced human THP-1 cells assessed as reduction in IL1beta release at 10 uM peincubated for 1 hr followed by LPS stimulation and measured after 24 hrs by EIA; format: functional, cell-based; settings: time 25.0 hrs
In short: (§2)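 THP-1 cells grown in RPMI 1640 with 10% FCS, penicillin and streptomycin at 37 °C, 5% CO2, then plated overnight at 4×10⁴ cells/well. Test compound added 1 h before 100 ng/ml E. coli O111:B4 LPS; 24 h incubation. Untreated and LPS-only controls. […]; cytokine read by EIA at 450 nm against a standard curve. At least triplicate.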

THP-1 [5] = assay: Antiinflammatory activity in LPS-induced human THP-1 cells assessed as reduction in nitric oxide release at 10 uM peincubated for 1 hr followed by LPS stimulation and measured after 24 hrs by ELISA; format: functional, cell-based; settings: time 25.0 hrs
In short: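 THP-1 cells plated overnight at 4×10⁴ cells/well, given test compound 1 h before 100 ng/ml LPS (E. coli O111:B4), then incubated 24 h. Cell-free supernatants stored at −20 °C, then NO measured by ELISA kit (sensitivity 1,12 […]) from a standard curve. Untreated cells as negative control, LPS-only as positive control. At least triplicate.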

THP-1 [6] = assay: Antiinflammatory activity in LPS-induced human THP-1 cells assessed as reduction in IL6 release at 10 uM peincubated for 1 hr followed by LPS stimulation and measured after 24 hrs by EIA; format: functional, cell-based; settings: time 25.0 hrs; in short: as §2
THP-1 [7] = assay: Antiinflammatory activity in LPS-induced human THP-1 cells assessed as reduction in TNFalpha release at 10 uM peincubated for 1 hr followed by LPS stimulation and measured after 24 hrs by EIA; format: functional, cell-based; settings: time 25.0 hrs; in short: as §2
Cholinesterase = Cholinesterase (Equus caballus, UniProt P81908); assay: Inhibition of equine serum BChE using butyrylthiocholine iodide as substrate preincubated for 10 mins followed by substrate addition and measured for 10 mins by Ellman's method
In short: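 BChE (0.8 U/mL solution) preincubated with inhibitor 10 min at 25 °C in Tris-HCl pH 8.0 with DTNB and 1% DMSO, then BTI (30 mM stock) added. A412 read over 10 min, blank-corrected. IC50 from log[inhibitor] versus % inhibition. Triplicate, mean ± SD.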

Chain of Cholinesterase (Equus caballus) (P81908 whole entry): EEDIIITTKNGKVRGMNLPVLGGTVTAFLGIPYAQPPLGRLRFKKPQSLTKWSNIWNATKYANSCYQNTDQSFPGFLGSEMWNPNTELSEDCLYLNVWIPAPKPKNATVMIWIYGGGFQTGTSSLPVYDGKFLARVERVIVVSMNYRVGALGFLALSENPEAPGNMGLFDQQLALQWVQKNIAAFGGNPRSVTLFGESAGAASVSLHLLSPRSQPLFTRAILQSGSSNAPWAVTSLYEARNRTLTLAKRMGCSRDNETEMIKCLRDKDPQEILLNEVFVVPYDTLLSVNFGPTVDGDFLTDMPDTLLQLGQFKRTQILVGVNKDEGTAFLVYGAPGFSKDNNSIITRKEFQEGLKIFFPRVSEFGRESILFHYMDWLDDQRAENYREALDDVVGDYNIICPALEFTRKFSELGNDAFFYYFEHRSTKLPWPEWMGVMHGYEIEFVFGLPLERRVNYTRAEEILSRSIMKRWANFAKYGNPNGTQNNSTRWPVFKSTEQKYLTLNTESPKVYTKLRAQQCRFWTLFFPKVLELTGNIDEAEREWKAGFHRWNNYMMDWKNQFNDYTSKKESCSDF
Chain of Acetylcholinesterase (O42275 whole entry): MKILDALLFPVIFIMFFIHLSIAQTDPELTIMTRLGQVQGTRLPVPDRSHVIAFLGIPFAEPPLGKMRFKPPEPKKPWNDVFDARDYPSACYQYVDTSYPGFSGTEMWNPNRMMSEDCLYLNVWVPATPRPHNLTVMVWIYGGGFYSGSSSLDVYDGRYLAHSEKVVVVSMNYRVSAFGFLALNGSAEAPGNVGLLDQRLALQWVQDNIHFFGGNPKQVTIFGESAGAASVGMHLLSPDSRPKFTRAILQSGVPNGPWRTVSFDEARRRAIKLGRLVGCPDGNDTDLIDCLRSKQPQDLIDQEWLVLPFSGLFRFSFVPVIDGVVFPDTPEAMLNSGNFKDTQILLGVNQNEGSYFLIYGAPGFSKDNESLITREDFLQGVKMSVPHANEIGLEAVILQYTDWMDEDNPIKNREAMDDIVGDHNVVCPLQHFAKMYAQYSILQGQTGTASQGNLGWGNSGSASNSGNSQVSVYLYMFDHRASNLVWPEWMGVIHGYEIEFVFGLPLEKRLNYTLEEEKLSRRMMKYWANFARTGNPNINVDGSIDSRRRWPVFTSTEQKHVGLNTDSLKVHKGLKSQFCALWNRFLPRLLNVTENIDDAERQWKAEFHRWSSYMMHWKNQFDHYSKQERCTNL
Chain of Acetylcholinesterase (Electrophorus electricus) (O42275 24-633 limits assumed): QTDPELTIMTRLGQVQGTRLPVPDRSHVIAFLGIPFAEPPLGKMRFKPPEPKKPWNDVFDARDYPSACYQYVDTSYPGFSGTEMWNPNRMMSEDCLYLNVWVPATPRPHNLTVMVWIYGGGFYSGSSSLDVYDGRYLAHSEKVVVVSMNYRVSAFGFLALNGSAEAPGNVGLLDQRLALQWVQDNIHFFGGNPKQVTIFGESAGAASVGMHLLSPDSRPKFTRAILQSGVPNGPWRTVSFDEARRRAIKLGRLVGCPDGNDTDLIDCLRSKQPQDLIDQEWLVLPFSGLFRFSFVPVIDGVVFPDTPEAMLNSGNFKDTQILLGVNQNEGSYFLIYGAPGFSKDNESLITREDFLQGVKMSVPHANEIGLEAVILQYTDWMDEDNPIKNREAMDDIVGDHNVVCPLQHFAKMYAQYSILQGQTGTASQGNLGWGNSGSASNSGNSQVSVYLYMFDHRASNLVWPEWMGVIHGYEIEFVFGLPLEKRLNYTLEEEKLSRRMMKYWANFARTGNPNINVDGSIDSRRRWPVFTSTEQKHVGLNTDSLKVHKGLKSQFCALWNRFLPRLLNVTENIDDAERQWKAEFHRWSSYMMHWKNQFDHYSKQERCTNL
Chain of Cholinesterase (P81908 whole entry): as the sequence (P81908 whole entry) above

SMILES: Cn1c(=O)oc2cc(NC(=O)CCN3CCN(Cc4ccc(C(F)(F)F)cc4)CC3)ccc21
- inhibition [1]: < 10%
- Activity [2]: 3.96 equiv
- inhibition [3]: 35%

SMILES: Cn1c(=O)oc2cc(NC(=O)CCN3CCN(c4ccc(C(F)(F)F)cc4)CC3)ccc21
- inhibition [1]: < 10%
- Activity [2]: 3.9 equiv
- inhibition [3]: 35%

SMILES: COc1ccc(CN2CCN(CCC(=O)Nc3ccc4c(c3)sc(=O)n4C)CC2)cc1
- inhibition [1]: < 10%
- Activity [2]: 4.28 equiv
- inhibition [3]: 39%

SMILES: Cn1c(=O)oc2cc(NC(=O)CCN3CCN(Cc4ccc(F)cc4)CC3)ccc21
- inhibition [1]: 21%
- Activity [2]: 3.92 equiv
- inhibition [3]: 66%
- pIC50 (Acetylcholinesterase): 4.79

SMILES: Cn1c(=O)oc2cc(NC(=O)CCN3CCC(c4ccccc4)CC3)ccc21
- inhibition [1]: < 10%
- Activity [2]: 4.09 equiv
- inhibition [3]: 25%

SMILES: Cn1c(=O)oc2cc(NC(=O)CCCN3CCN(Cc4ccccc4)CC3)ccc21
- Activity (THP-1 [4]): Active
- Activity (THP-1 [5]): Active
- Activity (THP-1 [6]): Active
- inhibition [1]: < 10%
- Activity [2]: 3.97 equiv
- inhibition [3]: 94%
- Activity (THP-1 [7]): Active
- pIC50 (Acetylcholinesterase): 5.22

SMILES: Cn1c(=O)sc2cc(C(=O)CCN3CCC(c4ccccc4)CC3)ccc21
- inhibition [1]: 79%
- Activity [2]: 3.1 equiv
- pIC50 (Cholinesterase): 4.85
- inhibition [3]: 81%
- pIC50 (Acetylcholinesterase): 5.36

SMILES: Cn1c(=O)oc2cc(NC(=O)CCN3CCN(c4ccc(F)cc4)CC3)ccc21
- inhibition [1]: < 10%
- Activity [2]: 3.85 equiv
- inhibition [3]: 35%

SMILES: Cn1c(=O)oc2cc(NC(=O)CCN3CCN(Cc4ccc(Cl)cc4)CC3)ccc21
- inhibition [1]: < 10%
- Activity [2]: 4.19 equiv
- inhibition [3]: 40%

SMILES: Cn1c(=O)sc2cc(NC(=O)CCN3CCC(Cc4ccccc4)CC3)ccc21
- inhibition [1]: 60%
- Activity [2]: 4.01 equiv
- pIC50 (Cholinesterase): 4.12
- inhibition [3]: 62%
- pIC50 (Acetylcholinesterase): 4.50

SMILES: Cn1c(=O)sc2cc(NC(=O)CCN3CCN(Cc4ccccc4)CC3)ccc21
- Activity (THP-1 [4]): Active
- Activity (THP-1 [5]): Active
- Activity (THP-1 [6]): Active
- inhibition [1]: < 10%
- Activity [2]: 4.08 equiv
- inhibition [3]: 92%
- Activity (THP-1 [7]): Active
- pIC50 (Acetylcholinesterase): 5.63

SMILES: Cn1c(=O)oc2cc(NC(=O)CCN3CCN(c4ccc(Cl)cc4)CC3)ccc21
- inhibition [1]: < 10%
- Activity [2]: 3.95 equiv
- inhibition [3]: 30%

SMILES: Cn1c(=O)oc2cc(NC(=O)CCCCN3CCN(Cc4ccccc4)CC3)ccc21
- inhibition [1]: < 10%
- Activity [2]: 2.63 equiv
- inhibition [3]: 82%
- pIC50 (Acetylcholinesterase): 4.51

SMILES: Cn1c(=O)oc2cc(NC(=O)CCN3CCN(c4ccccc4)CC3)ccc21
- inhibition [1]: < 10%
- Activity [2]: 4.02 equiv
- inhibition [3]: 32%

SMILES: Cn1c(=O)sc2cc(NC(=O)CCN3CCN(c4ccc(C(F)(F)F)cc4)CC3)ccc21
- inhibition [1]: < 10%
- Activity [2]: 4.1 equiv
- inhibition [3]: 36%

SMILES: COc1ccc(CN2CCN(CCC(=O)Nc3ccc4c(c3)oc(=O)n4C)CC2)cc1
- inhibition [1]: < 10%
- Activity [2]: 4.2 equiv
- inhibition [3]: 38%

SMILES: Cn1c(=O)oc2cc(NC(=O)CCN3CCC(Cc4ccccc4)CC3)ccc21
- inhibition [1]: 47%
- Activity [2]: 3.87 equiv
- inhibition [3]: 64%
- pIC50 (Acetylcholinesterase): 4.61

SMILES: Cn1c(=O)oc2cc(NC(=O)CCN3CCN(Cc4ccccc4)CC3)ccc21
- Activity (THP-1 [4]): Active
- Activity (THP-1 [5]): Active
- Activity (THP-1 [6]): Active
- inhibition [1]: 30%
- Activity [2]: 3.78 equiv
- inhibition [3]: 81%
- Activity (THP-1 [7]): Active
- pIC50 (Acetylcholinesterase): 5.16

SMILES: O=C(CCN1CCN(Cc2ccccc2)CC1)Nc1ccc2nc(-c3ccccc3)sc2c1
- inhibition [1]: < 10%
- Activity [2]: 2.64 equiv
- inhibition [3]: < 10%

SMILES: O=C(CCN1CCN(Cc2ccccc2)CC1)Nc1ccc2nc(-c3ccccc3)oc2c1
- inhibition [1]: < 10%
- Activity [2]: 2.68 equiv
- inhibition [3]: < 10%

SMILES: Cn1c(=O)sc2cc(NC(=O)CCCCN3CCN(Cc4ccccc4)CC3)ccc21
- inhibition [1]: < 10%
- Activity [2]: 2.67 equiv
- inhibition [3]: 87%
- pIC50 (Acetylcholinesterase): 4.86

SMILES: Cn1c(=O)sc2cc(NC(=O)CCN3CCN(Cc4ccc(Cl)cc4)CC3)ccc21
- inhibition [1]: < 10%
- Activity [2]: 4.01 equiv
- inhibition [3]: 37%

SMILES: Cn1c(=O)sc2cc(NC(=O)CCN3CCN(c4ccccc4)CC3)ccc21
- inhibition [1]: < 10%
- Activity [2]: 4.24 equiv
- inhibition [3]: 34%

SMILES: Cn1c(=O)sc2cc(NC(=O)CCN3CCN(Cc4ccc(C(F)(F)F)cc4)CC3)ccc21
- inhibition [1]: < 10%
- Activity [2]: 4.45 equiv
- inhibition [3]: 35%

SMILES: Cc1ccc(N2CCN(CCC(=O)Nc3ccc4c(c3)sc(=O)n4C)CC2)cc1
- inhibition [1]: < 10%
- Activity [2]: 4.31 equiv
- inhibition [3]: 35%

SMILES: Cc1ccc(N2CCN(CCC(=O)Nc3ccc4c(c3)oc(=O)n4C)CC2)cc1
- inhibition [1]: < 10%
- Activity [2]: 4.03 equiv
- inhibition [3]: 33%

SMILES: Cn1c(=O)sc2cc(NC(=O)CCN3CCN(c4ccc(Cl)cc4)CC3)ccc21
- inhibition [1]: < 10%
- Activity [2]: 4.43 equiv
- inhibition [3]: 32%

SMILES: COc1ccc(N2CCN(CCC(=O)Nc3ccc4c(c3)oc(=O)n4C)CC2)cc1
- inhibition [1]: < 10%
- Activity [2]: 4.28 equiv
- inhibition [3]: 29%

SMILES: Cn1c(=O)oc2cc(C(=O)CCN3CCN(Cc4ccccc4)CC3)ccc21
- Activity (THP-1 [4]): Active
- Activity (THP-1 [5]): Active
- Activity (THP-1 [6]): Active
- inhibition [1]: < 10%
- Activity [2]: 3.03 equiv
- inhibition [3]: 97%
- Activity (THP-1 [7]): Active
- pIC50 (Acetylcholinesterase): 6.05

SMILES: Cn1c(=O)sc2cc(NC(=O)CCN3CCN(c4ccc(F)cc4)CC3)ccc21
- inhibition [1]: < 10%
- Activity [2]: 4.03 equiv
- inhibition [3]: 37%

SMILES: CN(CCC(=O)Nc1ccc2c(c1)oc(=O)n2C)Cc1ccccc1
- inhibition [1]: 42%
- Activity [2]: 4.3 equiv
- inhibition [3]: 58%
- pIC50 (Acetylcholinesterase): 4.28

SMILES: Cn1c(=O)sc2cc(NC(=O)CCCN3CCN(Cc4ccccc4)CC3)ccc21
- Activity (THP-1 [4]): Active
- Activity (THP-1 [5]): Active
- Activity (THP-1 [6]): Active
- inhibition [1]: < 10%
- Activity [2]: 3.91 equiv
- inhibition [3]: 93%
- Activity (THP-1 [7]): Active
- pIC50 (Acetylcholinesterase): 5.71

SMILES: COc1ccc(N2CCN(CCC(=O)Nc3ccc4c(c3)sc(=O)n4C)CC2)cc1
- inhibition [1]: < 10%
- Activity [2]: 4.55 equiv
- inhibition [3]: 31%
